Assay results of several laboratories.
Sample: plasma

CC(C)(Nc1nc(-c2ccccn2)nc2ccccc12)c1ccccn1
MRT(0-inf) (female BALB/c mouse; intravenous; 1 mg/kg): 1.2 h

COc1nc(-c2cc(C)c(N[C@@H](C)c3cc(F)cc(F)c3)nn2)ccc1-n1cnc(C)c1
MRT(0-t) (male CD-1 mouse; oral; 5 mg/kg; single dose): 5.4 h

CC1(C)CC[C@]2(C(=O)O)CC[C@]3(C)C(=CC[C@@H]4[C@@]5(C)C[C@@H](O)[C@H](OC(=O)/C=C/c6ccc(O)cc6)C(C)(C)[C@@H]5CC[C@]43C)[C@@H]2C1 (relative stereo)
MRT(0-inf) (mouse; intraperitoneal; 85 µmol/kg; single dose): 11.9 h

c1ccc(-c2nc(N3CCC(c4ccccn4)C3)c3ccccc3n2)nc1 (stereo not shown)
MRT(0-t) (female BALB/c mouse; oral; 12.5 mg/kg): 5.1 h

CNC(=O)c1cc(OC)cc2c(N3CCc4c(cc(Cn5ccnc5)cc4-c4cn(C)nc4C(F)(F)F)C3=O)ccnc12
MRT(0-inf) (male CD-1 mouse; oral; 50 mg/kg): 2 h

Cc1cc(NC(=O)c2cccc3cc(-c4cccc5[nH]nc(N)c45)ccc23)ccc1F
MRT(0-inf) (male CD-1 mouse; oral; 10 mg/kg): 3.54 h

CCc1cc(C(=O)NC)c2nccc(N3CCc4c(cc(Cn5ccnc5)cc4-c4cn(C)nc4C(F)(F)F)C3=O)c2c1
MRT(0-inf) (male CD-1 mouse; oral; 50 mg/kg): 3.1 h

COc1nc(-c2cc(C)c(N[C@@H](C)c3ccc(F)cc3)nn2)ccc1-n1cnc(C)c1
MRT(0-t) (male CD-1 mouse; intravenous; 1 mg/kg; single dose): 3.62 h

COc1ccc2nccc(N3CCc4c(cc(Cn5ccnc5)cc4-c4cn(C)nc4C(F)(F)F)C3=O)c2c1
MRT(0-inf) (male CD-1 mouse; oral; 10 mg/kg): 1.4 h

COc1nc(-c2cc(C)c(N[C@@H](C)c3c(F)cc(F)cc3F)nn2)ccc1-n1cnc(C)c1
MRT(0-t) (male CD-1 mouse; intravenous; 1 mg/kg; single dose): 3.3 h
